# Measured values from ChEMBL document CHEMBL1123178, “Preparation and evaluation of radioiodinated (iodophenyl)cholines and their morpholinium and piperidinium analogues as myocardial perfusion imaging agents” (J Med Chem, 1986).
# Assays:
# [1] = Distribution in the kidneys after 30 min of intravenous administration; format: ADME, tissue-based, Kidney; settings: 0.5 h
# Procedure, shortened: (§1)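 Swiss white mice (20-25 g) anesthetized with sodium pentobarbital (80 mg/kg ip), then given 0.1-0.2 mL (74 kBq) of radioiodinated compound or 201Tl+ by tail-vein injection. Four mice per time point were killed by cardiac puncture/exsanguination at 5, 15, 30 and 60 min (some also at 90 and 120 min). Organs were excised, washed, blotted and weighed, blood was sampled, and radioactivity was counted against injection standards. Values are percent injected dose/g.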
# [2] = Distribution in the heart after 120 min of intravenous administration; format: ADME, tissue-based; settings: 2 h; procedure, shortened: as §1
# [3] = Distribution in the spleen after 5 min of intravenous administration; format: ADME, tissue-based; procedure, shortened: as §1
# [4] = Distribution in the spleen after 90 min of intravenous administration; format: ADME, tissue-based; settings: 1.5 h; procedure, shortened: as §1
# [5] = Distribution in the blood after 60 min of intravenous administration; format: ADME, tissue-based; settings: 1 h; procedure, shortened: as §1
# [6] = Distribution in the lung after 15 min of intravenous administration; format: ADME, tissue-based; settings: 0.25 h; procedure, shortened: as §1
# [7] = Distribution in the bone after 90 min of intravenous administration; format: ADME, tissue-based, Bone element; settings: 1.5 h; procedure, shortened: as §1
# [8] = Distribution in the bone after 60 min of intravenous administration; format: ADME, tissue-based, Bone element; settings: 1 h; procedure, shortened: as §1
# [9] = Distribution in the kidneys after 90 min of intravenous administration; format: ADME, tissue-based, Kidney; settings: 1.5 h; procedure, shortened: as §1
# [10] = Distribution in the heart after 30 min of intravenous administration; format: ADME, tissue-based; settings: 0.5 h; procedure, shortened: as §1
# [11] = Distribution in the muscle after 90 min of intravenous administration; format: ADME, tissue-based, Muscle tissue; settings: 1.5 h; procedure, shortened: as §1
# [12] = Distribution in the liver after 15 min of intravenous administration; format: ADME, tissue-based; settings: 0.25 h; procedure, shortened: as §1
# [13] = Distribution in the heart after 60 min of intravenous administration; format: ADME, tissue-based; settings: 1 h; procedure, shortened: as §1
# [14] = Distribution in the bone after 5 min of intravenous administration; format: ADME, tissue-based, Bone element; procedure, shortened: as §1
# [15] = Distribution in the blood after 5 min of intravenous administration; format: ADME, tissue-based; procedure, shortened: as §1
# [16] = Distribution in the liver after 90 min of intravenous administration; format: ADME, tissue-based; settings: 1.5 h; procedure, shortened: as §1
# [17] = Distribution in the bone after 120 min of intravenous administration; format: ADME, tissue-based, Bone element; settings: 2 h; procedure, shortened: as §1
# [18] = Distribution in the kidneys after 60 min of intravenous administration; format: ADME, tissue-based, Kidney; settings: 1 h; procedure, shortened: as §1
# [19] = Distribution in the lung after 5 min of intravenous administration; format: ADME, tissue-based; procedure, shortened: as §1
# [20] = Distribution in the heart after 90 min of intravenous administration; format: ADME, tissue-based; settings: 1.5 h; procedure, shortened: as §1
# [21] = Distribution in the spleen after 60 min of intravenous administration; format: ADME, tissue-based; settings: 1 h; procedure, shortened: as §1
# [22] = Distribution in the kidneys after 15 min of intravenous administration; format: ADME, tissue-based, Kidney; settings: 0.25 h; procedure, shortened: as §1
# [23] = Distribution in the spleen after 30 min of intravenous administration; format: ADME, tissue-based; settings: 0.5 h; procedure, shortened: as §1
# [24] = Distribution in the blood after 120 min of intravenous administration; format: ADME, tissue-based; settings: 2 h; procedure, shortened: as §1
# [25] = Distribution in the blood after 15 min of intravenous administration; format: ADME, tissue-based; settings: 0.25 h; procedure, shortened: as §1
# [26] = Distribution in the blood after 30 min of intravenous administration; format: ADME, tissue-based; settings: 0.5 h; procedure, shortened: as §1
# [27] = Distribution in the heart after 15 min of intravenous administration; format: ADME, tissue-based; settings: 0.25 h; procedure, shortened: as §1
# [28] = Distribution in the lung after 30 min of intravenous administration; format: ADME, tissue-based; settings: 0.5 h; procedure, shortened: as §1
# [29] = Distribution in the bone after 15 min of intravenous administration; format: ADME, tissue-based, Bone element; settings: 0.25 h; procedure, shortened: as §1
# [30] = Distribution in the spleen after 120 min of intravenous administration; format: ADME, tissue-based; settings: 2 h; procedure, shortened: as §1
# [31] = Distribution in the lung after 90 min of intravenous administration; format: ADME, tissue-based; settings: 1.5 h; procedure, shortened: as §1
# [32] = Distribution in the muscle after 60 min of intravenous administration; format: ADME, tissue-based, Muscle tissue; settings: 1 h; procedure, shortened: as §1
# [33] = Distribution in the liver after 60 min of intravenous administration; format: ADME, tissue-based; settings: 1 h; procedure, shortened: as §1
# [34] = Distribution in the heart after 5 min of intravenous administration; format: ADME, tissue-based; procedure, shortened: as §1
# [35] = Distribution in the kidneys after 120 min of intravenous administration; format: ADME, tissue-based, Kidney; settings: 2 h; procedure, shortened: as §1
# [36] = Distribution in the kidneys after 5 min of intravenous administration; format: ADME, tissue-based, Kidney; procedure, shortened: as §1
# [37] = Distribution in the muscle after 5 min of intravenous administration; format: ADME, tissue-based, Muscle tissue; procedure, shortened: as §1
# [38] = Distribution in the liver after 30 min of intravenous administration; format: ADME, tissue-based; settings: 0.5 h; procedure, shortened: as §1
# [39] = Distribution in the liver after 5 min of intravenous administration; format: ADME, tissue-based; procedure, shortened: as §1
# [40] = Distribution in the lung after 60 min of intravenous administration; format: ADME, tissue-based; settings: 1 h; procedure, shortened: as §1
# [41] = Distribution in the lung after 120 min of intravenous administration; format: ADME, tissue-based; settings: 2 h; procedure, shortened: as §1
# [42] = Distribution in the muscle after 15 min of intravenous administration; format: ADME, tissue-based, Muscle tissue; settings: 0.25 h; procedure, shortened: as §1
# [43] = Distribution in the bone after 30 min of intravenous administration; format: ADME, tissue-based, Bone element; settings: 0.5 h; procedure, shortened: as §1
# [44] = test system: Mus musculus; experiment: Distribution in the muscle after 30 min of intravenous administration; format: ADME, organism-based, Muscle tissue; settings: in vivo, 0.5 h; procedure, shortened: as §1
# [45] = Distribution in the spleen after 15 min of intravenous administration; format: ADME, tissue-based; settings: 0.25 h; procedure, shortened: as §1
# [46] = Distribution in the blood after 90 min of intravenous administration; format: ADME, tissue-based; settings: 1.5 h; procedure, shortened: as §1
# [47] = Distribution in the liver after 120 min of intravenous administration; format: ADME, tissue-based; settings: 2 h; procedure, shortened: as §1
# [48] = Distribution in the muscle after 120 min of intravenous administration; format: ADME, tissue-based, Muscle tissue; settings: 2 h; procedure, shortened: as §1
structure (smiles),measurement,setting,value
C[N+]1(CCOc2cccc(I)c2)CCCCC1,Distribution,[1],14.1%
same,Distribution,[2],17.7%
same,Distribution,[3],5%
same,Distribution,[4],2.1%
same,Distribution,[5],1.5%
same,Distribution,[6],5.5%
same,Distribution,[7],1.3%
same,Distribution,[8],1.5%
same,Distribution,[9],5.3%
same,Distribution,[10],23.1%
same,Distribution,[11],1%
same,Distribution,[12],4.9%
same,Distribution,[13],19.5%
same,Distribution,[14],1.6%
same,Distribution,[15],1.9%
same,Distribution,[16],2.3%
same,Distribution,[17],1.3%
same,Distribution,[18],7.4%
same,Distribution,[19],7.3%
same,Distribution,[20],18.1%
same,Distribution,[21],2.6%
same,Distribution,[22],24%
same,Distribution,[23],3.4%
same,Distribution,[24],1.4%
same,Distribution,[25],2.4%
same,Distribution,[26],1.9%
same,Distribution,[27],21.6%
same,Distribution,[28],4.6%
same,Distribution,[29],2%
same,Distribution,[30],2.1%
same,Distribution,[31],2.7%
same,Distribution,[32],1%
same,Distribution,[33],2.4%
same,Distribution,[34],20%
same,Distribution,[35],6%
same,Distribution,[36],40.1%
same,Distribution,[37],0.9%
same,Distribution,[38],4.1%
same,Distribution,[39],12.5%
same,Distribution,[40],3.4%
same,Distribution,[41],2.6%
same,Distribution,[42],1%
same,Distribution,[43],2%
same,Distribution,[44],1.1%
same,Distribution,[45],3.6%
same,Distribution,[46],1.2%
same,Distribution,[47],2%
same,Distribution,[48],1.1%
